High-throughput results as filed in PubChem.
MT stabilize HCS = microtubule stabilization, imaging screen; % tubulin-high responders, % at 10 µM; HeLa tubulin immunostaining HCS, 24 h; share of cells brighter than vehicle mean+2SD; AID 2205; hit rate 0.83% among 200,000;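 active = plate Z-score above 3 for both tubulin-high and condensed-nucleus cell shares, with cell loss under 80%, at 10 µM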;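 note: anti alpha tubulin signal scored within the nucleus-defined area of each cell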
b-catenin transl = modulators of beta-catenin nuclear translocation. AID 1665. HeLa beta-catenin nuclear translocation, immunofluorescence imaging. hit rate 0.3% among 190,000. nuclear translocation activity, % at 5 µM;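 active = nuclear translocation activity above 50% at 5 µM, with a well cell count of 50 or more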;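 note: per-cell ratio of nuclear to cytoplasmic median beta-catenin stain intensity; plate controls were DMSO negative control for no effect and GSK-3 inhibitor IX positive control for full effect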
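Test system: human HeLa cell line; Doses: 5 µM primary, 0.02–20 µM confirmation; Incubation: 24 h compound exposure, 37°C; Detection: beta-catenin immunofluorescence imaging with DAPI; Read-out: beta-catenin nuclear/cytoplasmic ratio, % activation.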
HSV augment = HSV replication enhancement. HSV replication augmentation in cells, fold increase. maximum fold increase. hit rate 0.005% among 220,000; in the data active = maximum fold increase above about 1.5; tested in PC3 cells
Lmaj promast = Leishmania major promastigote growth inhibition | AID 1063 | hit rate 9% among 200,000 | Leishmania major promastigotes, resazurin fluorescence viability | inhibition, % at 10 µM; in the data active = inhibition above about 50%;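 note: promastigotes grown with compound for 44 hours at 28 °C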
Dynein transport = dynein cargo transport inhibition | 3617.4 mouse cells, GR-EGFP nuclear translocation imaging; test concentration mostly 20 µM; stimulated with dexamethasone, 1 µM; hits give low values | z-score, hits read low | hit rate 0.47% among 220,000 | AID 1381;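 active = plate z-score of nuclear minus cytoplasmic receptor signal below a set negative limit, without overly bright fluorescence or cell loss, cut at about -3.5 in these data, passing the limit was not always enough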;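 note: z-score of nuclear minus cytoplasmic ring GR-EGFP intensity difference per well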
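Buffer or medium: Induction medium lacking tetracycline, stripped serum | Also added: Dexamethasone agonist, 1.0 µM final, for 30 min | Timing: 48 h induction, 1 h compound, 30 min dex at 37 °C | Detection: Formaldehyde fixation, Hoechst nuclear stain, 10x automated fluorescence imaging | Measure: Nuclear versus cytoplasmic GR-EGFP signal, averaged per well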
Starred values were filed as active, the others as inactive; i = inactive; nt = no result shown. Compounds with a hit are over-represented: about 8.9% of the library has one in this group of screens.

SMILES	MT stabilize HCS	b-catenin transl	HSV augment	Lmaj promast	Dynein transport
COc1ccc(-c2csc(NNC3=NCCCCC3)n2)cc1	2	1	i	2	-0.16
N#CN=C1CCCCCN1CC(N)=O	2	1	i	-5	0.048
COc1ccc(COc2cc(-c3cccc(OC)c3)nc3ccc(NC(=O)C(C)C)cc23)cc1	12	nt	i	100*	-0.41
CCOC(=O)C1C(c2cccnc2)NC(=O)NC1(O)C(F)(F)F (centres undefined)	17*	-2	i	-1	-1
CC1CCCCN1C(=O)CN1CCC(c2nc3ccc(Cl)cc3[nH]2)CC1 (centres undefined)	3	0	i	3	-0.81
Cc1nn(CC(=O)NCc2ccccc2)c(=O)c2ccccc12	5	-5	i	-2	0.1
CC1CN(S(=O)(=O)c2cccc(C(=O)Nc3ccc4c(c3)CCC4)c2)CC(C)O1 (centres undefined)	2	2	i	85*	0.45
C=CCn1c(COc2ccccc2)nnc1SCc1ccc(C#N)cc1	3	-3	i	40	-0.89
COC(=O)CSc1cc(SCC(=O)OC)c(C#N)c(SCC(=O)OC)c1	7	0	i	64*	-0.37
Cc1nn(Cc2c(Cl)cccc2Cl)c(C)c1NC(=O)c1cnn2c(C(F)F)cc(-c3ccccc3)nc12	9	0	i	67*	0.36
COc1cccc(CN(Cc2ccco2)C(c2ccc(F)cc2)c2nnnn2C(C)(C)C)c1 (centres undefined)	7	0	i	58*	-1.7
COc1ccc(OC)c(NC(=S)N(CCc2c(C)[nH]c3ccc(C)cc23)Cc2cccs2)c1	3	6	nt	84*	0.21
Cc1ccc(NC(=O)c2cccc(S(=O)(=O)N(C)c3ccccc3)c2)cc1S(=O)(=O)N1CCOCC1	2	1	i	98*	-0.18
CCOc1ccc(-c2nc(N)ncc2Oc2cccc(OC)c2)c(O)c1	8.2*	nt	i	36	-1.3
COc1ccc(/C=N/NC(=O)c2cccc([N+](=O)[O-])c2)cc1OC(=O)c1ccc(C)cc1	34	0	i	5	-0.11
COc1ccc(NCc2nnc(SCC(=O)Nc3cc(C(F)(F)F)ccc3Cl)o2)cc1	5	-3	i	-1	1.2
Oc1ccc(N=Cc2ccc(O)c(O)c2)cc1	4	-1	i	100*	-1.6
COc1ccccc1Nc1cc(N2CCOCC2)c2nonc2c1[N+](=O)[O-]	16*	-1	i	0	-0.45
COC(=O)/C(=C\c1cc(OC)c(OC)c(OC)c1)c1nc2ccccc2[nH]1	6	1	i	99*	-2.7
CCn1c(COc2cccc3cccnc23)nnc1SC(F)F	4	-4	i	83*	-0.75
O=C(Nc1cc(F)cc(F)c1)c1ccc(NCCc2ccccc2)c([N+](=O)[O-])c1	2	2	i	-7	-1.7
COc1ccc(NS(=O)(=O)c2cccc(NC(=O)NC3CCCCC3)c2)cc1	3	-2	i	99*	0.43
Cc1ccc(C)n1-c1ccc(C(=O)Nc2ccccc2)cc1	3	1	i	12	-1.1
CCCCOc1cccc(C(=O)NC(=S)Nc2cccnc2)c1	2	-1	nt	51*	0.66
COc1ccc(NC(=O)c2c(Cl)cnn2C)c(C)c1	1	1	i	-4	-0.69
SMILES	MT stabilize HCS	b-catenin transl	HSV augment	Lmaj promast	Dynein transport
Cc1ccc(NC(=O)c2cc(=O)c3ccccc3o2)cc1S(=O)(=O)N1CCOCC1	nt	0	i	nt	0.78
Cc1ccc(C2NC(=O)c3ccccc3N2)s1 (centres undefined)	43*	94*	i	0	2.9
COC(=O)c1c(NC(NC(=O)C(C)C)C(Cl)(Cl)Cl)sc2c1CCC2 (centres undefined)	3	-1	i	53*	0.2
COc1ccccc1/C=C/C1=NC(=C\C=C/c2ccccc2)/C(=O)O1	4	-1	i	69*	-0.15
COc1ccc(/C=N/N2CCOCC2)cc1OCc1ccccc1	6	-1	i	2	-0.33
[O-]/C(=C(\C(=S)Nc1cccc2ccccc12)[n+]1cccc(CO)c1)c1ccc(Cl)s1	3	0	i	11	-0.16
Cc1cc(NC(=O)Cn2cnc3sc(C)c(-c4ccccc4)c3c2=O)no1	4	-1	i	-1	-0.29
Cc1cccc(Oc2cc(NC(=O)Cn3cnc([N+](=O)[O-])n3)cc([N+](=O)[O-])c2)c1	3	2	i	100*	-0.36
CC(NC(=O)/C(=C/c1cccc([N+](=O)[O-])c1)NC(=O)c1ccco1)C(=O)O (centres undefined)	3	2	i	55*	-0.71
CC(=O)c1ccc(OCC(O)CN2CC(C)OC(C)C2)cc1 (centres undefined)	3	0	i	37	0.13
CC(=O)c1cc(CN2C(=O)CCC2=O)cs1	4	1	i	-7	-0.23
COc1cccc(C2=NOC(C(=O)NCc3ccc(F)cc3)C2)c1 (centres undefined)	6	6	nt	-5	-0.33
O=C(Nc1cccc(F)c1)NC1CCN(Cc2ccccc2)CC1	6	7	i	56*	0.14
CCOc1ccccc1NC(=O)CCCN1C(=S)NC(C)(C)CC1C (centres undefined)	2	4	i	52*	-0.49
O=S(=O)(NC1CCCCC1Sc1ncccn1)c1ccccc1 (centres undefined)	4	-3	i	65*	1.1
c1ccc(COc2ccc(CNCc3cccs3)cc2)cc1	4	2	i	99*	-0.72
Cc1nn2c(NCCCN(C)C)c3c(nc2c1-c1ccccc1)CCCC3	nt	1	i	nt	1.9
CCOc1ccc(NC(=O)C2=C(C)C(=O)OC23CCC(C)CC3)cc1 (centres undefined)	3	nt	i	13	-0.73
Cc1ccc(C(=O)N2CCSCC2)cc1	2	nt	i	-4	0.64
Cc1cc(C(=O)NC(C)Cc2ccccc2)cc(C)c1[N+](=O)[O-] (centres undefined)	1	0	i	18	-0.13
Cc1cc(C)nc(SCC(=O)N2CCOCC2)n1	6	-2	i	0	1.2
CCOC(=O)c1[nH]c(C)c(C(=O)OCC(=O)N2CCc3ccccc32)c1C	3	-14	i	-5	2.5
CCNC(=S)N(Cc1cc2cc(C)cc(C)c2[nH]c1=O)C1CCCC1	6	-1	i	99*	0.87
Cc1cccc(NC(=S)N(Cc2cccs2)Cc2cc3cc(C)ccc3[nH]c2=O)c1	2	-1	nt	26	0.071
CCn1c(=O)c2cc(C(=O)Nc3ccccc3OC)sc2c2ccccc21	nt	1	i	nt	-0.87
Cc1nn2c(-c3ccccc3)ccnc2c1-c1ccccc1	2	nt	i	-4	0.28
